# Screening data as filed in PubChem BioAssay.
# core dimer inh – blocks dimerization of HCV core protein | TR-FRET GST/Flag-core106 dimerization, 1536-well | inhibition, % at 5 µM | 300,000 tested, 0.33% active;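 active means inhibition above the mean of all tested compounds plus 3 SD, set per screening campaign, cut at about 45% in these data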
#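 Assay system: GST-tagged and Flag-tagged HCV core protein residues 1-106 / Times: compound-protein-antibody incubation 4 h at 22.5 °C / Signal: time-resolved FRET, ex 340 nm, em 617 and 671 nm / Evaluation: % inhibition based on acceptor/donor emission ratio / Benchmarks: wells lacking GST-core106 and wells with excess unlabelled core106 / Repeats: singlicate, one well per compound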
# PfM18AAP inh – PfM18AAP enzyme inhibition. recombinant PfM18AAP, H-Glu-NHMec fluorogenic cleavage. inhibition, % at 7.35 µM. 290,000 tested, 1.2% active. AID 1822;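 active means inhibition above the campaign mean inhibition over all tested compounds plus 3 SD, cut at about 28% in these data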
# EBNA-1 inhibitor – blocks EBNA-1 binding to DNA. EBNA-1 DNA binding, fluorescence polarization. inhibition, % at 14.8 µM. 300,000 tested, 0.34% active; in the data active means inhibition above about 28%
# NS3 helicase inh – blocks Hepatitis C virus NS3 helicase unwinding; NS3 helicase DNA unwinding, Cy5 molecular beacon fluorescence; inhibition, % at 10.9 µM; 290,000 tested, 0.56% active; AID 1800;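 active means inhibition above the mean of all tested compounds plus 3 SD, set per campaign, cut at about 35% in these data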
#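 test system = hepatitis C virus NS3 helicase domain fragment enzyme | reagent = annealed dual-labelled DNA beacon duplex, ATP-started | times = 1 h at 25 °C | detection = Cy5 fluorescence, 0 and 60 min reads | read-out basis = percent inhibition from t60/t0 fluorescence ratio | control set = DMSO and thioflavine S | replication = one well per compound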
# ALR inh – inhibitors of human sulfhydryl oxidase ALR | 290,000 tested, 3.8% active | purified ALR, DTT oxidation, H2O2 HRP-luminol luminescence | P55789 | AID 485317 | inhibition, % (no concentration beside the values);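 active means mean replicate inhibition above about 79%, with every replicate also reaching it, limit read from the data; inconclusive means only one of the two criteria met; inactive means mean below limit and not every replicate reaching it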
# Target sequence (P55789 whole entry, looked up): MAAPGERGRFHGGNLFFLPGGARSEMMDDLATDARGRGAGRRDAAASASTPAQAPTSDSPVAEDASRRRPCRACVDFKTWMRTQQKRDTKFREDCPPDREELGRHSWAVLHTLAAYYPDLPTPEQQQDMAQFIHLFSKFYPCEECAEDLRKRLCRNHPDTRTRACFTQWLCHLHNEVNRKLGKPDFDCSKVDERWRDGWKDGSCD
# ZTA DNA inh – blocks Epstein-Barr virus ZTA, an EBNA-1 counter-screen. P03206. ZTA-DNA binding, fluorescence polarization. inhibition, % at 11 µM. 320,000 tested, 0.15% active. AID 2234; in the data active means inhibition above about 33%
# Target sequence (P03206 whole entry, looked up): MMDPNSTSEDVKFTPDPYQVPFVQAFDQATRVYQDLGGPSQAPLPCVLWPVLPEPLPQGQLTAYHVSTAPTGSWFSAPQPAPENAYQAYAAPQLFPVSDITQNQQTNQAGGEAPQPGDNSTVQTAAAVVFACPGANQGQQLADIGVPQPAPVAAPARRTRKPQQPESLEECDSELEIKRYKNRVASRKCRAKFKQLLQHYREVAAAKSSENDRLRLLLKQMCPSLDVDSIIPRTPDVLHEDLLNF
# Hits are given with their value; i = inactive; ? = inconclusive; nt = no result shown. Only some compounds are listed: those with a hit (about 5.2% of all), similar ones and a draw of the others.
SMILES,core dimer inh,PfM18AAP inh,EBNA-1 inhibitor,NS3 helicase inh,ALR inh,ZTA DNA inh
COc1cc2ccc(=O)oc2cc1O,i,nt,i,nt,98,i
O=C(N/N=C/c1cccnc1)c1ccc2ccccc2c1O,nt,i,nt,i,i,nt
O=c1[nH]cnc2c1C(c1ccccc1)c1c(nc[nH]c1=O)O2,nt,i,nt,i,nt,nt
Cc1cc(Br)ccc1NC(=O)CSCc1c(C)noc1C,nt,nt,nt,nt,i,nt
COc1cccc(C2c3[nH]c4ccccc4c3C[C@H]3C(=O)N(c4ccccc4C(=O)N4CCCC4C(=O)O)C(=O)N23)c1 (stereo partly drawn),i,i,i,i,97,i
C(=C\c1ccccc1)/C=N/Nc1nncc(-c2ccccc2)n1,i,i,i,i,i,i
CC(=O)N1CCN=C1SCc1ccc(C)cc1,i,i,i,i,95,i
Cc1nc(-c2cccc(S(=O)(=O)N3CCOCC3)c2)cs1,i,i,i,i,99,i
COc1ccc(OCC(=O)Nc2ccccc2C(=O)NC2CC2)cc1,nt,nt,nt,nt,nt,i
COc1ccccc1-c1cn[nH]c1-c1ccc(OCC(=O)NN)cc1O,i,i,i,i,95.1,i
Cc1nnc2ccc(-c3ccc(NC(=O)Cc4cccs4)cc3)nn12,56,i,i,i,i,i
CCCc1cc(=O)[nH]c(SCc2ccccc2Cl)n1,i,i,i,i,99,i
CCOc1ccc(N(CC(=O)Nc2ccc(OC)cc2)C2=NC3CS(=O)(=O)CC3S2)cc1 (stereo not drawn),i,i,i,i,99,i
S=c1[nH]nc(-c2ccco2)n1/N=C/C(Cl)=C/c1ccccc1,i,i,i,i,97,i
COC(=O)c1ccccc1-c1c2ccc(=N)cc-2oc2cc(N)ccc12,nt,nt,nt,nt,nt,i
c1ccc(Cn2nnnc2C(c2ccccn2)N2CCOCC2)cc1 (stereo not drawn),i,i,i,i,i,i
O=C(Cn1ccc2ccccc2c1=O)NCC(=O)N1CCN(c2ccccc2F)CC1,i,i,i,i,i,i
O=C(O)C1CCCC2CN3CCc4c([nH]c5ccccc45)C3C(O)C21 (stereo not drawn),i,28,i,i,i,i
CCN(CC(=O)Nc1c(F)cccc1F)C(=O)CCNS(=O)(=O)c1ccccc1C(F)(F)F,i,nt,i,nt,i,i
CCCCn1c(=O)[nH]c2nc3cc(NC(C)=O)ccc3nc2c1=O,i,i,i,i,i,i
COCCCn1c(Cc2csc(Nc3ccccc3)n2)nnc1SCC(N)=O,i,i,i,i,i,i
COCCN(C(=O)COC(=O)c1ccc(C=O)cc1)c1c(N)n(Cc2ccccc2)c(=O)[nH]c1=O,i,i,i,i,i,i
S=c1[nH]nc(-c2ccc(Cl)cc2)n1-c1ccc(Cl)cc1,i,i,i,i,82,i
O=C(CCSc1ccccn1)c1ccccc1,i,55,i,i,i,i
S=c1[nH]c2ccccc2n2c(=S)[nH]nc12,i,i,i,i,99,i
SMILES,core dimer inh,PfM18AAP inh,EBNA-1 inhibitor,NS3 helicase inh,ALR inh,ZTA DNA inh
CCC(=O)N1CCc2cc(S(=O)(=O)NCCC(=O)NCc3ccccc3OC)ccc21,i,i,i,i,i,i
NS(=O)(=O)c1ccc(NC(=O)/C(=C/c2ccncc2)NC(=O)c2ccccc2)cc1,i,i,i,i,i,i
S=c1[nH]nc(-c2ccc(Cl)cc2Cl)n1-c1ccc(Cl)cc1,i,i,i,i,94,i
COCCn1nnnc1C(CC(C)C)N1CCN(c2ccccc2)CC1 (stereo not drawn),i,i,i,i,93.3,i
CC(C)(C)C(=O)Nc1c2c(nn1-c1ccccc1)CSC2,i,i,i,i,i,i
COc1cc(NC(=O)CSc2c3c(nc4ccccc24)CCC3)cc(OC)c1OC,i,i,i,i,98,i
Cc1cccc(N=c2oc3cc(O)ccc3cc2C(N)=O)c1,i,i,i,i,94,i
CCc1cc(=O)oc2c3c(cc(OCC(=O)NCCCC(=O)O)c12)OC(C)(C)CC3,i,i,i,i,i,i
O=C(CCSc1nc2cc(Cl)ccc2o1)N1CCOCC1,i,i,i,i,99,i
O=C1OC(c2ccc(F)cc2)=C/C1=C\c1ccc(O)cc1,i,i,i,i,i,i
COc1ccc2nc(NC(=O)CSC(C)C(=O)Nc3cc(C)on3)sc2c1 (stereo not drawn),i,nt,i,nt,i,i
CC(C)(C)NS(=O)(=O)c1ccc(OCC(=O)NCCC2=CCCCC2)cc1,i,i,i,i,i,i
O=[N+]([O-])c1ccccc1S(=O)(=O)N1CCCc2ccccc21,i,i,i,i,i,i
COc1ccc(/C=N/Nc2nc(Nc3ccccc3)nc(N3CCCCC3)n2)cc1OC,i,i,i,i,98,i
COC(=O)CNC(=O)CNC(=O)c1nn(-c2ccc(OC)c(Cl)c2)c(=O)c2ccccc12,i,i,i,i,i,i
CC(=O)Nc1cccc(NC(=S)Nc2cccc(Cl)c2C)c1,i,31,i,i,nt,i
O=C(NC(=S)NNS(=O)(=O)c1ccccc1)c1cccnc1,i,31,i,i,i,i
CN(C)S(=O)(=O)c1cccc(NC(=O)c2ccc(-n3cncn3)c([N+](=O)[O-])c2)c1,i,nt,i,nt,i,i
Oc1ccc2cc(Br)ccc2c1CN1CCCC1,i,i,i,i,76.5,i
Clc1ccccc1N/N=C/c1ccc2c(c1)OCO2,i,i,i,i,99,i
O=C(CCc1cccc(Cl)c1)N1CCCC(Nc2ccccc2)C1 (stereo not drawn),i,i,i,i,i,i
O=C(NNC(=O)c1ccccc1O)c1cccc(Br)c1,i,30,i,i,i,i
Cc1cc(-c2n[nH]c(=S)n2/N=C/C(Cl)=C/c2ccccc2)n[nH]1,i,i,i,i,96,i
CC1(C)Cc2c(C#N)c(N3CCN(C(=O)c4ccccc4Cl)CC3)nc(-c3ccco3)c2CS1,81,i,i,i,nt,i
CCOn1c(=O)c(-c2cc3ccccc3o2)[n+]([O-])c2ccccc21,i,i,i,i,93,i
CCc1[nH]nc(C(=O)N/N=C/c2ccncc2)c1C,i,i,i,i,i,i
O=C(Cc1ccccc1)Nc1nc2ccccc2s1,i,i,i,i,i,i
O=C(O)c1ccc(CN2C(=O)c3cccc4c([N+](=O)[O-])ccc(c34)C2=O)cc1,nt,i,nt,i,nt,nt
COC(=O)c1cc(CN2CCN(c3ccccc3)CC2)ccc1O,i,i,i,i,98,i
O=C(CSc1n[nH]c(-c2ccccc2)n1)c1ccccc1,i,i,i,i,97,i
